Experimental data published in ChEMBL document CHEMBL1221258, “Biaryl substituted hydantoin compounds as TACE inhibitors” (Bioorg Med Chem Lett, 2010).
Values belong to the molecule of their own block, whether it stands above or below them.

How the values were obtained:
[1] = biological target: Disintegrin and metalloproteinase domain-containing protein 17 (Homo sapiens, UniProt P78536); assay: Inhibition of TACE assessed as inhibition of pro-TNFalpha peptide cleavage
Rattus norvegicus [2] = assay: Half life in rat at 3 mg/kg, iv; type: ADME, organism-based; set-up: dose 3 mg/kg, route intravenous; conditions: in vivo
Outline: (§1)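 Rats were dosed separately at 3 mg/kg iv and 10 mg/kg po. Reported parameters were AUC (µM h), T1/2 (h), Cl (L/h/kg) and Vss (L/kg) after iv dosing, and AUC, Cmax (µM), Tmax (h) and F% after oral dosing.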

[3] = biological target: Matrix metalloproteinase-14 (Homo sapiens) (UniProt P50281); assay: Inhibition of MMP14
[4] = Cmax in rat at 10 mg/kg, po; type: ADME, organism-based; set-up: dose 10 mg/kg, route oral; conditions: in vivo; outline: as §1
[5] = AUC in rat at 10 mg/kg, po; type: ADME, organism-based; set-up: dose 10 mg/kg, route oral; conditions: plasma
[6] = biological target: Collagenase 3 (Homo sapiens) (UniProt P45452); assay: Inhibition of MMP13
[7] = Oral bioavailability in rat at 10 mg/kg; type: ADME, organism-based; conditions: in vivo; outline: as §1
[8] = biological target: Matrix metalloproteinase-9 (Homo sapiens) (UniProt P14780); assay: Inhibition of MMP9
[9] = biological target: T1, Interstitial collagenase (Homo sapiens) (UniProt P03956); assay: Inhibition of MMP1
T1 sequence (whole entry): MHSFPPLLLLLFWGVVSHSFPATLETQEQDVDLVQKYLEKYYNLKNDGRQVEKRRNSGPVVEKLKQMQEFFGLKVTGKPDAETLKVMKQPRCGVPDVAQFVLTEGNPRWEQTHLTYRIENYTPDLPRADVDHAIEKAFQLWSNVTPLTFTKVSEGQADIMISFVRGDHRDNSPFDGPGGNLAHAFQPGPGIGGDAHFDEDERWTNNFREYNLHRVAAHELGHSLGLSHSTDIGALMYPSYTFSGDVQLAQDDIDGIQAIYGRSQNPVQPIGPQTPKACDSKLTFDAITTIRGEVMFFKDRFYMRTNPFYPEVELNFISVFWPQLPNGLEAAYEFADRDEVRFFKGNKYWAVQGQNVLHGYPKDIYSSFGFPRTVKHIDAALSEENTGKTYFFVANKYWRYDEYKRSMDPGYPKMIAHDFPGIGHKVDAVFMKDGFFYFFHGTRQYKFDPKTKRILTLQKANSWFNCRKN

Rattus norvegicus [10] = assay: AUC in rat at 3 mg/kg, iv; type: ADME, organism-based, Plasma; set-up: dose 3 mg/kg, route intravenous; conditions: in vivo
[11] = biological target: Stromelysin-1 (Homo sapiens) (UniProt P08254); assay: Inhibition of MMP3
[12] = biological target: T2, Matrilysin (Homo sapiens) (UniProt P09237); assay: Inhibition of MMP7
T2 sequence (whole entry): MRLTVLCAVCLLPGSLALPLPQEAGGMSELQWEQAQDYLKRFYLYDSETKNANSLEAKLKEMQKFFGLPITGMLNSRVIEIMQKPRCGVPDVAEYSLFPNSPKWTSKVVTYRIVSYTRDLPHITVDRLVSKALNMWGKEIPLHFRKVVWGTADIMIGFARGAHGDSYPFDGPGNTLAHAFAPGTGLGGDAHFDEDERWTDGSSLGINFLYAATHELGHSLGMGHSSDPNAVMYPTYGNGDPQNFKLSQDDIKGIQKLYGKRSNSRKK

[13] = Tmax in rat at 10 mg/kg, po; type: ADME, organism-based; set-up: dose 10 mg/kg, route oral; conditions: in vivo; outline: as §1
Rattus norvegicus [14] = assay: Volume of distribution at steady state in rat at 3 mg/kg, iv; type: ADME, organism-based; set-up: dose 3 mg/kg, route intravenous; conditions: in vivo; outline: as §1
[15] = biological target: T3, Disintegrin and metalloproteinase domain-containing protein 10 (Homo sapiens) (UniProt O14672); assay: Inhibition of ADAM10
T3 sequence (whole entry): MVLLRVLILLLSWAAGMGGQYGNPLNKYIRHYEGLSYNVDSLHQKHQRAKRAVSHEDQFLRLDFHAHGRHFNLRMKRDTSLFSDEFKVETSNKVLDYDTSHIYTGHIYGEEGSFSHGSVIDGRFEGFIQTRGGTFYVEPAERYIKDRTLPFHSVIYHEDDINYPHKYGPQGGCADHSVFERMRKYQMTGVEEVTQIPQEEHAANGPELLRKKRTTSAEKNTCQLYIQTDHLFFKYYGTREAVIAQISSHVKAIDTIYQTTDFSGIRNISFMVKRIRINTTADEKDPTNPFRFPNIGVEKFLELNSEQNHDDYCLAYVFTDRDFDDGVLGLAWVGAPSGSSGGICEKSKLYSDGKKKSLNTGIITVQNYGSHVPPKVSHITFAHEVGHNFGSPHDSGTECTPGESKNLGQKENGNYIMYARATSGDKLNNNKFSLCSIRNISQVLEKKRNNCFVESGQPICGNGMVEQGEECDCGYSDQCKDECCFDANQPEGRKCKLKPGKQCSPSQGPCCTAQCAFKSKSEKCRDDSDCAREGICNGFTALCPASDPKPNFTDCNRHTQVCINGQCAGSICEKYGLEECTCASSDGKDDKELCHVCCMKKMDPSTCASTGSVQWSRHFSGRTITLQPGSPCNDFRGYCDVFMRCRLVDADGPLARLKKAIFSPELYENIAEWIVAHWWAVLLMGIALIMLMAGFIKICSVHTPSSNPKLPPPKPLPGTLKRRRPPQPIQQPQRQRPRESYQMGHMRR

Rattus norvegicus [16] = assay: Clearance in rat at 3 mg/kg, iv; type: ADME, organism-based; set-up: dose 3 mg/kg, route intravenous; conditions: in vivo; outline: as §1
[17] = biological target: 72 kDa type IV collagenase (Homo sapiens) (UniProt P08253); assay: Inhibition of MMP2
Sequence of 72 kDa type IV collagenase (Homo sapiens) (P08253 110-660 limits assumed): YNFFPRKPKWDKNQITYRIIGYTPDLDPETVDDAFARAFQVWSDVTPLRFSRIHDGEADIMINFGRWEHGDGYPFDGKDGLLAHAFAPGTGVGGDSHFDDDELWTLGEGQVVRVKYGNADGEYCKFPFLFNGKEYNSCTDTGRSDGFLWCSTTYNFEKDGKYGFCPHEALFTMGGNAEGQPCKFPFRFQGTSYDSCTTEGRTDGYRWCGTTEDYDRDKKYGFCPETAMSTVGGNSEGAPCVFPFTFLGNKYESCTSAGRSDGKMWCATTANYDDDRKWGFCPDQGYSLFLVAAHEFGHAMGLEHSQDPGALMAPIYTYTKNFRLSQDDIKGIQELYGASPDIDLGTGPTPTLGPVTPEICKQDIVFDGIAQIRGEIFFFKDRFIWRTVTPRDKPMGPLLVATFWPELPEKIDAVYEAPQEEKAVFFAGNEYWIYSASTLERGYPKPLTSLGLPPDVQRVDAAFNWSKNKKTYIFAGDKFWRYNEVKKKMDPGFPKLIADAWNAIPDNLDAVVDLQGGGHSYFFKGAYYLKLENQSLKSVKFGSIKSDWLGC

Sequence of Stromelysin-1 (Homo sapiens) (P08254 100-477 limits assumed): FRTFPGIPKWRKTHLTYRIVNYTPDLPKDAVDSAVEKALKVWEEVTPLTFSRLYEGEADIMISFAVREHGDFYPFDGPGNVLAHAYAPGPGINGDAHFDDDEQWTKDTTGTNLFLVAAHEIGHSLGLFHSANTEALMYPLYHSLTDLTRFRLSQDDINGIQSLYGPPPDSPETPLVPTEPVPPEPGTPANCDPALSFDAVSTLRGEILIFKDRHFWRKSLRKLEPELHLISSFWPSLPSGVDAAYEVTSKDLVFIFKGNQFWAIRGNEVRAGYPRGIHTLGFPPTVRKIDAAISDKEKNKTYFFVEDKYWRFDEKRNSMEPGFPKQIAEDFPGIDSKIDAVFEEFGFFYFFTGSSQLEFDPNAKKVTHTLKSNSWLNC
Sequence of Matrix metalloproteinase-9 (Homo sapiens) (P14780 whole entry): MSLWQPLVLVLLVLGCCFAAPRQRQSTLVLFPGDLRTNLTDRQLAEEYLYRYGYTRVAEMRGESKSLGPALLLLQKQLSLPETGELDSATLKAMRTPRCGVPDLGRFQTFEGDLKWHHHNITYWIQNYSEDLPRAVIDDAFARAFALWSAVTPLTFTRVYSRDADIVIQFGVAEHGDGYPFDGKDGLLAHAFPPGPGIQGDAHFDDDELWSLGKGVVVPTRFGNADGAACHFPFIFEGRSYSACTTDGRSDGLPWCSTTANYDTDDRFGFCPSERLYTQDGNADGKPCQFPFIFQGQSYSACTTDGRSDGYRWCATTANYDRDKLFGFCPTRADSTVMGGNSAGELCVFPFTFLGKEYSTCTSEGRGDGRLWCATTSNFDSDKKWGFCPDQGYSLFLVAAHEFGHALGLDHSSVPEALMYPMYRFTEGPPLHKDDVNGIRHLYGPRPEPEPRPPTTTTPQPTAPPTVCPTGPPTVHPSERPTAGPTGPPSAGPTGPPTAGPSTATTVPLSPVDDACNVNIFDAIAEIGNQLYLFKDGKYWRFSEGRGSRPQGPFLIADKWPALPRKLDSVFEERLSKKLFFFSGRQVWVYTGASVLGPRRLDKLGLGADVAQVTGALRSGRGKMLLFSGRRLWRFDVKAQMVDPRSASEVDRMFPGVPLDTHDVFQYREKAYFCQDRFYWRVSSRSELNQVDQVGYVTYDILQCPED
Sequence of Disintegrin and metalloproteinase domain-containing protein 17 (P78536 whole entry, the tested form may be a part): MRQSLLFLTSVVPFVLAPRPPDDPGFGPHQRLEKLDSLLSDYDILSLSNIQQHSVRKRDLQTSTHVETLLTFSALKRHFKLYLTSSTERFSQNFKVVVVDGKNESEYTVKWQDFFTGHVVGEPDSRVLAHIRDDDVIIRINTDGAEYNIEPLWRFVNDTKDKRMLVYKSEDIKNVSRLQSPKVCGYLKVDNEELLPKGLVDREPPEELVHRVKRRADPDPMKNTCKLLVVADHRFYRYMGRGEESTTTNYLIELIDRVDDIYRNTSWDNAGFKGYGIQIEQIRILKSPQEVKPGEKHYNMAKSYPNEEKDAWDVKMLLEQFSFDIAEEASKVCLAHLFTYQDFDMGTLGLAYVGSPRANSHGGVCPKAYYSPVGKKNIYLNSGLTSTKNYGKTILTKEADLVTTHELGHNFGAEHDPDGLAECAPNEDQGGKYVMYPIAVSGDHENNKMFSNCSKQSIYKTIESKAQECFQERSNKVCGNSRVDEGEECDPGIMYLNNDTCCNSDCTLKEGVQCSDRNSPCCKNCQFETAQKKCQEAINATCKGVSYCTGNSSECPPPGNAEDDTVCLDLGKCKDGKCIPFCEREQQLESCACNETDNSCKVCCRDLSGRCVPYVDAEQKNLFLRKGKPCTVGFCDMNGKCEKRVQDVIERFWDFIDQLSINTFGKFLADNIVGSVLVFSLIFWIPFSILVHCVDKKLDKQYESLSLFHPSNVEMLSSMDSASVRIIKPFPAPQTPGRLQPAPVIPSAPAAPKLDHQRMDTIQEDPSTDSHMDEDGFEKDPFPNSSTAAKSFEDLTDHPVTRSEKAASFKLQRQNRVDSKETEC

SMILES: COc1ccc2c(c1)C(=O)N(C[C@@]1(c3ccc(C4(C)NC(=O)NC4=O)cc3)NC(=O)NC1=O)C2 (stereo partly drawn)
- Ki [1]: 2.6 nM

SMILES: COc1ccc2c(c1)C(=O)N(C[C@@]1(c3ccc(-c4cccc(-c5csc(C)n5)c4)cc3)NC(=O)NC1=O)C2
- Ki [1]: 31 nM

SMILES: COc1ccc2c(c1)C(=O)N(C[C@@]1(c3ccc(-c4cncnc4)cc3)NC(=O)NC1=O)C2
- Ki [1]: 0.9 nM

SMILES: COc1ccc2c(c1)C(=O)N(C[C@@]1(c3ccc(-c4ccnc(N)c4)cc3)NC(=O)NC1=O)C2
- Ki [1]: 1.4 nM

SMILES: COc1ccc2c(c1)C(=O)N(C[C@@]1(c3ccc(Oc4ccncc4)cc3)NC(=O)NC1=O)C2
- Ki [1]: 7 nM

SMILES: COc1ccc2c(c1)C(=O)N(C[C@@]1(c3ccc(-c4ccnc(C)c4)cc3)NC(=O)NC1=O)C2
- t1/2 (Rattus norvegicus [2]): 4.4 h
- INH [3]: 36 nM
- Cmax [4]: 3.3 µM
- INH [17]: 86 nM
- AUC [5]: 13 µM·h
- INH [6]: 194 nM
- bioavailability [7]: 19%
- INH [8]: 212 nM
- Ki [1]: 0.5 nM
- INH [9]: 1740 nM
- AUC (Rattus norvegicus [10]): 21 µM·h
- INH [11]: 434 nM
- INH [12]: 30 µM
- Tmax [13]: 1.7 h
- Vdss (Rattus norvegicus [14]): 0.3 L/kg
- INH [15]: 253 nM
- CL (Rattus norvegicus [16]): 91.7 mL/min/kg

SMILES: COc1ccc2c(c1)C(=O)N(C[C@@]1(c3ccc(-c4cc(-c5ccccc5)no4)cc3)NC(=O)NC1=O)C2
- Ki [1]: 28 nM

SMILES: O=C1NC(=O)[C@](CN2Cc3ccc(F)cc3C2=O)(c2ccc(-c3c[nH]c(=O)c(Cl)c3)cc2)N1
- Ki [1]: 0.1 nM

SMILES: COc1ccc2c(c1)C(=O)N(C[C@@]1(c3ccc(-c4ccncc4)cc3)NC(=O)NC1=O)C2
- Ki [1]: 0.6 nM

Second part, the molecule after the results:

- Ki [1]: 9 nM
SMILES: COC(=O)c1ccc(-c2ccc([C@]3(CN4Cc5ccc(OC)cc5C4=O)NC(=O)NC3=O)cc2)cc1

- Ki [1]: 2 nM
SMILES: O=C1NC(=O)[C@](CN2Cc3ccc(F)cc3C2=O)(c2ccc(-c3ccc(F)cc3F)cc2)N1

- t1/2 (Rattus norvegicus [2]): 4.3 h
- INH [3]: 25 nM
- Cmax [4]: 2.96 µM
- AUC [5]: 9.1 µM·h
- INH [6]: 155 nM
- bioavailability [7]: 14.1%
- INH [8]: 124 nM
- INH [9]: 655 nM
- AUC (Rattus norvegicus [10]): 19 µM·h
- INH [11]: 3.61 nM
- INH [12]: 17.4 µM
- Tmax [13]: 0.58 h
- Vdss (Rattus norvegicus [14]): 0.3 L/kg
- INH [15]: 216 nM
- CL (Rattus norvegicus [16]): 103 mL/min/kg
SMILES: COc1ccc2c(c1)C(=O)N(C[C@@]1(c3ccc(-c4cccnc4)cc3)NC(=O)NC1=O)C2

- Ki [1]: 18 nM
SMILES: O=C1NC(=O)[C@](CN2Cc3ccc(F)cc3C2=O)(c2ccc(-c3ccc(C(F)(F)F)cc3)cc2)N1

- t1/2 (Rattus norvegicus [2]): 4.4 h
- INH [3]: 19 nM
- Cmax [4]: 4.45 µM
- INH [17]: 24 nM
- AUC [5]: 22.2 µM·h
- INH [6]: 202 nM
- bioavailability [7]: 18%
- INH [8]: 122 nM
- INH [9]: 718 nM
- AUC (Rattus norvegicus [10]): 36.2 µM·h
- INH [11]: 430 nM
- INH [12]: > 40 µM
- Tmax [13]: 2 h
- Vdss (Rattus norvegicus [14]): 0.3 L/kg
- INH [15]: 187 nM
- CL (Rattus norvegicus [16]): 55 mL/min/kg
SMILES: COc1ccc2c(c1)C(=O)N(C[C@@]1(c3ccc(-c4cnn(C)c4)cc3)NC(=O)NC1=O)C2

- Ki [1]: 8 nM
SMILES: COc1ccc2c(c1)C(=O)N(C[C@@]1(c3ccc(Oc4ccc5cnccc5c4)cc3)NC(=O)NC1=O)C2

- Ki [1]: 3 nM
SMILES: COc1ccc2c(c1)C(=O)N(C[C@@]1(c3ccc(-c4ccc(C(N)=O)cc4)cc3)NC(=O)NC1=O)C2

- Ki [1]: 0.2 nM
SMILES: O=C1NC(=O)[C@](CN2Cc3ccc(F)cc3C2=O)(c2ccc(-c3ccc(=O)[nH]c3)cc2)N1

- Ki [1]: 0.6 nM
SMILES: COc1ccc2c(c1)C(=O)N(C[C@@]1(c3ccc(-c4nccs4)cc3)NC(=O)NC1=O)C2
